Experimental data reported in ChEMBL document CHEMBL1144121, “Umbelliferone analogues and their potential to inhibit Benzo(a)pyrene- and hydrogen peroxide-induced mutations” (J Nat Prod, 1999).

Key:
Salmonella typhimurium [1] = test: Antimutagenic activity in Salmonella Typhimurium TA100 assessed as protection against benzo[a]pyrene-induced mutation at 32 ug/plate after 2 days by modified Ames test; format: functional, Salmonella enterica subsp. enterica serovar Typhimurium; conditions: at 32 µg/plate
Salmonella typhimurium [2] = test: Antimutagenic activity in Salmonella Typhimurium TA102 assessed as protection against hydrogen peroxide-induced mutation at 1 ug/plate after 2 days by modified Ames test; format: functional, Salmonella enterica subsp. enterica serovar Typhimurium
Summary of the method: (§1)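 S. typhimurium TA102 grown 15 h at 37 °C in Oxoid Nutrient Broth No. 2 with shaking to about (1-2) × 10^8 cells/mL. Culture in histidine/biotin-supplemented top agar with 100 μg hydrogen peroxide and test compound. Plated on Vogel-Bonner E medium, 37 °C for 2 days. His+ revertants scored on 3 plates, averaged, and % protection taken relative to mutagen-induced revertants minus spontaneous revertants.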

Salmonella typhimurium [3] = test: Antimutagenic activity in Salmonella Typhimurium TA102 assessed as protection against hydrogen peroxide-induced mutation at 2 ug/plate after 2 days by modified Ames test; format: functional, Salmonella enterica subsp. enterica serovar Typhimurium; summary of the method: as §1
Salmonella typhimurium [4] = test: Antimutagenic activity in Salmonella Typhimurium TA100 assessed as protection against benzo[a]pyrene-induced mutation at 2 ug/plate after 2 days by modified Ames test; format: functional, Salmonella enterica subsp. enterica serovar Typhimurium
Summary of the method: as §1, with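 “TA100” for “TA102”, “5” for “100”, “benzo(a)pyrene plus 50 μL S9” for “hydrogen peroxide”, “mutagen” for “mutagen-induced revertants”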

Salmonella typhimurium [5] = test: Antimutagenic activity in Salmonella Typhimurium TA100 assessed as protection against benzo[a]pyrene-induced mutation at 8 ug/plate after 2 days by modified Ames test; format: functional, Salmonella enterica subsp. enterica serovar Typhimurium; conditions: at 8 µg/plate
Salmonella typhimurium [6] = test: Antimutagenic activity in Salmonella Typhimurium TA102 assessed as protection against hydrogen peroxide-induced mutation at 4 ug/plate after 2 days by modified Ames test; format: functional, Salmonella enterica subsp. enterica serovar Typhimurium; conditions: at 4 µg/plate
Salmonella typhimurium [7] = test: Antimutagenic activity in Salmonella Typhimurium TA100 assessed as protection against benzo[a]pyrene-induced mutation at 4 ug/plate after 2 days by modified Ames test; format: functional, Salmonella enterica subsp. enterica serovar Typhimurium
Summary of the method: as §1, with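 “TA100” for “TA102”, “5” for “100”, “benzo(a)pyrene plus 50 μL S9” for “hydrogen peroxide”, “mutagen” for “mutagen-induced revertants”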

Salmonella typhimurium [8] = test: Antimutagenic activity in Salmonella Typhimurium TA100 assessed as protection against benzo[a]pyrene-induced mutation at 16 ug/plate after 2 days by modified Ames test; format: functional, Salmonella enterica subsp. enterica serovar Typhimurium; conditions: at 16 µg/plate
Salmonella typhimurium [9] = test: Antimutagenic activity in Salmonella Typhimurium TA102 assessed as protection against hydrogen peroxide-induced mutation at 8 ug/plate after 2 days by modified Ames test; format: functional, Salmonella enterica subsp. enterica serovar Typhimurium; conditions: at 8 µg/plate
[10] = Cytotoxicity against Salmonella Typhimurium TA100 assessed as maximum non-toxic concentrations after 15 hrs by ELISA; conditions: salmonella enterica subsp. enterica serovar typhimurium, Salmonella Typhimurium TA100 bacteria

Row | Structure (SMILES) | Activity (Salmonella typhimurium [1]) [%] | Activity (Salmonella typhimurium [2]) [%] | Activity (Salmonella typhimurium [3]) [%] | Activity (Salmonella typhimurium [4]) [%] | Activity (Salmonella typhimurium [5]) [%] | Activity (Salmonella typhimurium [6]) [%] | Activity (Salmonella typhimurium [7]) [%] | Activity (Salmonella typhimurium [8]) [%] | Activity (Salmonella typhimurium [9]) [%] | MNTC at 15 h [10] [µg/mL]
1 | CC1=CC[C@@H](O)C(C)(C)[C@H]1CC/C(C)=C/COc1ccc2ccc(=O)oc2c1 | 45 | – | – | – | – | – | – | – | – | –
2 | C#CC(C)(C)Oc1ccc2ccc(=O)oc2c1 | – | 0 | 0 | 10 | 25 | 11 | 15 | – | – | –
3 | CC(C)=CCOc1ccc2ccc(=O)oc2c1 [7-PRENYLOXYCOUMARIN] | – | 9 | 14 | 19 | 36 | 17 | 29 | – | – | –
4 | COc1ccc2ccc(=O)oc2c1 [HERNIARIN] | – | 0 | 10 | 21 | 36 | 11 | 28 | – | – | –
5 | CC1(C)C=Cc2c(ccc3ccc(=O)oc23)O1 [SESALIN] | – | – | 0 | – | 8 | 8 | 1 | 20 | 22 | –
6 | O=c1ccc2ccc(OCC3CCCCC3)cc2o1 [UMBELLIFERONECYCLOHEXYLMETHYL ETHER] | – | – | 0 | – | 44 | 5 | 33 | 54 | 39 | 16
7 | O=c1ccc2ccc(O)cc2o1 [UMBELLIFERONE] | – | – | 7 | – | 22 | 13 | 10 | 39 | 28 | –
